The values below come from ChEMBL document CHEMBL1143171, “Structure-activity studies on 1,3-dioxane-2-carboxylic acid derivatives, a novel class of subtype-selective peroxisome proliferator-activated receptor alpha (PPARalpha) agonists” (Bioorg Med Chem, 2008).

Assay [1] deals with Mus musculus. As to the kind of experiment: Hypolipidemic effect on diabetic KK-Ay mouse assessed as increase in plasma HDL cholesterol level at 300 mg/kg/day, po after 4 days. It is filed as functional. The method in brief: (§1)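 Male KK-Ay mice, 10 weeks old and fed chow ad libitum, were dosed orally once daily for 4 days (n = 5) with suspensions in 0.5% methylcellulose. On the day after the last dose, nonfasted tail-vein plasma was assayed enzymatically for TG and glucose. Vena cava plasma taken under pentobarbital had lipoprotein cholesterol measured by HPLC with on-line enzymatic detection. Values are % change of the group mean from vehicle controls.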

Assay [2] relates to Mus musculus. As to the kind of experiment: Hypolipidemic effect on diabetic KK-Ay mouse assessed as reduction of plasma triglyceride level at 300 mg/kg/day, po after 4 days. The class given is functional. Set-up: scale not given: the % may be the effect or the level left. Summed up: as §1
Assay [3] has as its system Mus musculus. Put plainly: Hypoglycemic effect on diabetic KK-Ay mouse assessed as reduction of plasma glucose level at 300 mg/kg/day, po after 4 days. The class given is functional. Set-up: scale not given: the % may be the effect or the level left. Summed up:
as §1

Assay [4] addresses T1, Peroxisome proliferator-activated receptor alpha (Homo sapiens, UniProt Q07869).
T1 sequence (Q07869 whole entry): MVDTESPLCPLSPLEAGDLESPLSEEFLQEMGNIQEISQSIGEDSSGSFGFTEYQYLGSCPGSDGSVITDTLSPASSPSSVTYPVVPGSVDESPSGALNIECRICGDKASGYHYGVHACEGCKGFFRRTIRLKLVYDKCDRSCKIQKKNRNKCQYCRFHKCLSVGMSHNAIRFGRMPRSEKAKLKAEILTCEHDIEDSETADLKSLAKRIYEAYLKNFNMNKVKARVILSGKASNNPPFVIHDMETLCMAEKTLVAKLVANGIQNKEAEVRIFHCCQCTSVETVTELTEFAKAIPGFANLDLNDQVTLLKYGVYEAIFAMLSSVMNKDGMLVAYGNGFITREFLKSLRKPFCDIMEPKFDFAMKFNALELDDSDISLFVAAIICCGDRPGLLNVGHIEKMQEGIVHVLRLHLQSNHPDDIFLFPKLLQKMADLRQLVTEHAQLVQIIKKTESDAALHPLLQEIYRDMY
As to the kind of experiment: Agonist activity at human PPARalpha expressed in CV1 cells by transactivation assay. The class given is functional, cell-based, CV-1.

Assay [5] has as its system Mus musculus. Put plainly: Hypolipidemic effect on diabetic KK-Ay mouse assessed as reduction of plasma VLDL cholesterol level at 300 mg/kg/day, po after 4 days. Set-up: scale not given: the % may be the effect or the level left. The class given is functional. The method in brief: as §1
Assay [6] has as its target T2, Peroxisome proliferator-activated receptor delta (Homo sapiens, UniProt Q03181).
T2 sequence (Q03181 whole entry): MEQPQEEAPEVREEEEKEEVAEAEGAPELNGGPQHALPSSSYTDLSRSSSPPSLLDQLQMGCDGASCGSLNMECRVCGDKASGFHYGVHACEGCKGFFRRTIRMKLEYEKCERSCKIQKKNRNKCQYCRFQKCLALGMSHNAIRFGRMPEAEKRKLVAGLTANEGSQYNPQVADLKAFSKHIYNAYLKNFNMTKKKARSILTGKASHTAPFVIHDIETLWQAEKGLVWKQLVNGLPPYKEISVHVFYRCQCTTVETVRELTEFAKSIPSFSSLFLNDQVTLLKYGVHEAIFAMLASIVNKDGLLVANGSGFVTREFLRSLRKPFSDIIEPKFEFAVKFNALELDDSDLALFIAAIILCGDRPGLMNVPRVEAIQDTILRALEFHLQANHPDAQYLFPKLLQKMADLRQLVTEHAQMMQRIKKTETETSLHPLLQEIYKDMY
Put plainly: Agonist activity at human PPARdelta expressed in CV1 cells by transactivation assay. It is filed as functional, cell-based, CV-1.

Each structure is given as a SMILES string.

`CC(C)(Oc1ccc(C(=O)c2ccc(Cl)cc2)cc1)C(=O)O` [FENOFIBRIC ACID]: the Activity in the assay on Mus musculus [1] is listed as 17%; with Mus musculus [2] it was -40%; with Mus musculus [3] it was -25%; in the assay on Mus musculus [5], -31%. Also, the EC50 in assay [4] and in assay [6] was over 100 µM each time.
